Measured values: ChEMBL document CHEMBL4043083, “Design and synthesis of bicyclic acetals as Beta Secretase (BACE1) inhibitors” (Bioorg Med Chem, 2017)

Experiments:
Beta-secretase 1 [1] = target: T1, Beta-secretase 1 (Homo sapiens, UniProt P56817); assay: Inhibition of BACE1 (unknown origin) at 10 uM pre-incubated for 10 mins before addition of fluorescent substrate HiLyte FluorTM 488-Glu-Val-Asn-Leu-Asp-Ala-Glu-Phe-Lys and measured over 30 mins
In short: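 BACE1 (1 µg/mL) preincubated with inhibitor at 10 µM, 10 min, 25 °C, then reaction started by adding the internally quenched substrate (QXL 520 quencher). Fluorescence (ex 490/em 520 nm) read over 30 min at 25 °C. Percent inhibition = (1−Vs/Vo)×100 from initial velocities with and without inhibitor.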

Beta-secretase 1 [2] = target: T1, Beta-secretase 1; assay: Inhibition of BACE1 (unknown origin) pre-incubated for 10 mins before addition of fluorescent substrate HiLyte FluorTM 488-Glu-Val-Asn-Leu-Asp-Ala-Glu-Phe-Lys and measured over 30 mins
In short: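 Kit-based fluorometric BACE1 assay. Enzyme at 1 µg/mL, preincubated 10 min at 25 °C with inhibitor across 0.003–30 µM before substrate (QXL 520-quenched) addition. Initial velocities taken from ex 490/em 520 nm fluorescence over 30 min at 25 °C. IC50 from the dose-response, run in triplicate in three independent experiments, given as mean ± SD.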

T1 sequence (P56817 whole entry): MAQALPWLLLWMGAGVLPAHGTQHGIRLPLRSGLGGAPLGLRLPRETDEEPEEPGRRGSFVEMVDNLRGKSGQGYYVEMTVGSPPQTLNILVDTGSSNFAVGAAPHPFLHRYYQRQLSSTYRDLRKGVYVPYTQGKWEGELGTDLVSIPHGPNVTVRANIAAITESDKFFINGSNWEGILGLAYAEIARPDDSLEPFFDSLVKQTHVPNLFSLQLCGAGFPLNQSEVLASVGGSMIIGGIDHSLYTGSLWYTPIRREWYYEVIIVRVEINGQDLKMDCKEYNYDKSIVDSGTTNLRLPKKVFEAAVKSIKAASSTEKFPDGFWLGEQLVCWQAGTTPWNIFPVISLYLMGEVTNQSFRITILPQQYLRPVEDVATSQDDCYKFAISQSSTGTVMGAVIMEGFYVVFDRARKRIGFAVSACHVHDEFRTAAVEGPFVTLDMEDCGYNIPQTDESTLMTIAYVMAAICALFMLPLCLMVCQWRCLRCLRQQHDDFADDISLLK

| Compound | inhibition (Beta-secretase 1 [1]) [%] | IC50 (Beta-secretase 1 [2]) [nM] |
| --- | --- | --- |
| COC(=O)[C@H]1O[C@H]2O[C@@H]1C(=S)N(Cc1ccccc1)[C@@H]2Cc1ccccc1 | 9 | – |
| CCOC(=O)N1CCN(C(=O)[C@H]2O[C@H]3O[C@@H]2C(=S)N(Cc2ccccc2)[C@@H]3Cc2ccccc2)CC1 | 5 | – |
| CC(C)C[C@@H](CO)NC(=O)[C@@H]1O[C@H]2CN(Cc3ccccc3)C(=O)[C@@H]1O2 | 8 | – |
| CC(C)C[C@H](CO)NC(=O)[C@@H]1O[C@H]2CN(Cc3ccccc3)C(=O)[C@@H]1O2 | 0 | – |
| C#CCNC(=O)[C@@H]1O[C@H]2CN(Cc3ccccc3)C[C@@H]1O2 | 0 | – |
| O=C([C@@H]1O[C@@H]2O[C@H]1C(=O)N(Cc1ccccc1)[C@H]2Cc1ccccc1)N1CCCCC1 | 15 | – |
| C#CCNC(=O)[C@@H]1O[C@@H]2O[C@H]1C(=O)N(Cc1ccccc1)[C@H]2Cc1ccccc1 | 29 | – |
| O=C([C@@H]1O[C@@H]2O[C@H]1C(=S)N(Cc1ccccc1)[C@H]2Cc1ccccc1)N1CCOCC1 | 0 | – |
| CC(C)C[C@H](CO)NC(=O)[C@H]1O[C@@H]2CN(Cc3ccccc3)C(=O)[C@H]1O2 | 0 | – |
| CC(C)C[C@@H](CO)NC(=O)[C@H]1O[C@@H]2CN(Cc3ccccc3)C(=O)[C@H]1O2 | 0 | – |
| CCOC(=O)N1CCN(C(=O)[C@@H]2O[C@@H]3O[C@H]2C(=S)N(Cc2ccccc2)[C@H]3Cc2ccccc2)CC1 | 16 | – |
| COC(=O)[C@@H]1O[C@@H]2O[C@H]1C(=S)N(Cc1ccccc1)[C@H]2Cc1ccccc1 | 61 | 2600 |
| O=C([C@@H]1O[C@H]2CN(Cc3ccccc3)C(=S)[C@@H]1O2)N1CCOCC1 | 10 | – |
| O=C([C@H]1O[C@H]2O[C@@H]1C(=S)N(Cc1ccccc1)[C@@H]2Cc1ccccc1)N1CCOCC1 | 32 | – |
| CCOC(=O)N1CCN(C(=O)[C@@H]2O[C@H]3CN(Cc4ccccc4)C(=S)[C@@H]2O3)CC1 | 0 | – |
| COC(=O)[C@@H]1O[C@H]2CN(Cc3ccccc3)C(=S)[C@@H]1O2 | 16 | – |
| O=C([C@@H]1O[C@@]2(c3ccccc3)CN(Cc3ccccc3)C(=O)[C@@H]1O2)N1CCOCC1 | 0 | – |
| COC(=O)[C@H](CC(C)C)N1C[C@@H]2O[C@@H](C(=O)N3CCCCC3)[C@@H](O2)C1=O | 46 | – |
| O=C([C@@H]1O[C@H]2CN(Cc3ccccc3)C(=O)[C@@H]1O2)N1CCCCC1 | 36 | – |
| COC(=O)[C@H](c1ccccc1)N1C[C@@H]2O[C@@H](C(=O)N3CCCCC3)[C@@H](O2)C1=O | 0 | – |
| O=C(NC1CCCCC1)[C@@H]1O[C@@]2(c3ccccc3)CN(C(c3ccccc3)c3ccccc3)C(=O)[C@@H]1O2 | 0 | – |
